Data on 4 compounds can be found in ChEMBL document CHEMBL3124924, “Bifunctional ethyl 2-amino-4-methylthiazole-5-carboxylate derivatives: synthesis and in vitro biological evaluation as antimicrobial and anticancer agents” (2014).

Structures are written as SMILES. Converted amounts (≈) assume the structure as drawn.

One experiment relates to A498. Description: Cytotoxicity against human A498 cells assessed as growth inhibition at 10 uM after 48 hrs by SRB assay. It is filed as functional. The settings on record: A498, 48 h, read-out: GI. The procedure, abridged: (§1)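 NCI-60 one-dose primary screen run by the NCI Drug Evaluation Branch across the full 60-line panel. Single high-dose treatment with 48 h continuous drug exposure. Cell growth estimated by sulforhodamine B protein staining. Results given as percent growth of treated cells and expressed as percentage growth inhibition.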
(The SRB assay estimates cell density from bound dye.)
Turning to `CCOC(=O)c1sc(NS(=O)(=O)c2ccccc2)nc1C`, the inhibition of growth at 10 µM amounted to 11.6%.

On to `Cc1nc(NC(=O)Nc2ccccc2)sc1C(=O)NN`, for which the inhibition of growth at 10 µM came to 3.17%.

Turning to `CCOC(=O)c1sc(NC(=O)NC2CCCCC2)nc1C`, the inhibition of growth at 10 µM turned out to be 15.3%.

Take `Cc1nc(NC(=O)NC2CCCCC2)sc1C(=O)NN`: the inhibition of growth at 10 µM was < 10%.

Another experiment relates to NCI-H322M. The experiment can be described thus: Cytotoxicity against human NCI-H322M cells assessed as growth inhibition at 10 uM after 48 hrs by SRB assay. It is filed as functional. The settings on record: read-out: GI. In a few lines:
as §1
In the case of `CCOC(=O)c1sc(NS(=O)(=O)c2ccccc2)nc1C`, the inhibition of growth at 10 µM is < 10%.

For the compound `Cc1nc(NC(=O)Nc2ccccc2)sc1C(=O)NN`, the inhibition of growth at 10 µM amounted to 22%.

Take `CCOC(=O)c1sc(NC(=O)NC2CCCCC2)nc1C`: the inhibition of growth at 10 µM was < 10%.

Consider `Cc1nc(NC(=O)NC2CCCCC2)sc1C(=O)NN`, for which the inhibition of growth at 10 µM is < 10%.

The subject of a further experiment is Escherichia coli. Description: Antibacterial activity against Escherichia coli ATCC 25922 assessed as growth inhibition after 48 hrs by two-fold serial dilution assay. It counts as functional. The settings on record: ATCC 25922, 48 h. In a few lines:
(§2)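 Twofold serial broth dilution run on compounds giving inhibition zones of 13 mm or more. Organisms pre-grown in suitable broth at 37 °C, 24 h for bacteria and 48 h for fungi. Dilution series 200, 100, 50, 25, 12.5, 6.25. Each 5 mL tube inoculated with 0.1 mL and incubated 37 °C for 48 h. Tubes scored for presence or absence of growth.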
As a reminder, the MIC is the lowest concentration that inhibits growth of the organism. Regarding `CCOC(=O)c1sc(NS(=O)(=O)c2ccccc2)nc1C`, the MIC turned out to be 50 µg/mL (≈ 153 µM).

Regarding `Cc1nc(NC(=O)Nc2ccccc2)sc1C(=O)NN`, the MIC worked out at 12.5 µg/mL (≈ 42.9 µM).

In the case of `CCOC(=O)c1sc(NC(=O)NC2CCCCC2)nc1C`, the MIC turned out to be 50 µg/mL (≈ 161 µM).

Regarding `Cc1nc(NC(=O)NC2CCCCC2)sc1C(=O)NN`, the MIC is 50 µg/mL (≈ 168 µM).

The next experiment relates to MCF7. The experiment can be described thus: Cytotoxicity against human MCF7 cells assessed as growth inhibition at 10 uM after 48 hrs by SRB assay. The settings on record: MCF7, 48 h, read-out: GI. It counts as functional. In a few lines: as §1
In the case of `CCOC(=O)c1sc(NS(=O)(=O)c2ccccc2)nc1C`, the inhibition of growth at 10 µM was < 10%.

As to `Cc1nc(NC(=O)Nc2ccccc2)sc1C(=O)NN`, the inhibition of growth at 10 µM was 2.96%.

For `CCOC(=O)c1sc(NC(=O)NC2CCCCC2)nc1C`, the inhibition of growth at 10 µM stood at 12.7%.

In the case of `Cc1nc(NC(=O)NC2CCCCC2)sc1C(=O)NN`, the inhibition of growth at 10 µM was < 10%.

Test system in a further experiment: not listed separately
The experiment can be described thus: Cytotoxicity against human Hs578T cells assessed as growth inhibition at 10 uM after 48 hrs by SRB assay. It counts as functional. Particulars: Hs-578T, read-out: GI. The procedure, abridged: as §1
Regarding `CCOC(=O)c1sc(NS(=O)(=O)c2ccccc2)nc1C`, the inhibition of growth at 10 µM was < 10%.

Turning to `Cc1nc(NC(=O)Nc2ccccc2)sc1C(=O)NN`, the inhibition of growth at 10 µM came to 2.83%.

For the compound `CCOC(=O)c1sc(NC(=O)NC2CCCCC2)nc1C`, the inhibition of growth at 10 µM amounted to 8.4%.

In the case of `Cc1nc(NC(=O)NC2CCCCC2)sc1C(=O)NN`, the inhibition of growth at 10 µM is < 10%.

The next experiment concerns SNB-75. Description: Cytotoxicity against human SNB75 cells assessed as growth inhibition at 10 uM after 48 hrs by SRB assay. It counts as functional. The settings on record: SNB-75, 48 h, read-out: GI. In a few lines: as §1
Consider `CCOC(=O)c1sc(NS(=O)(=O)c2ccccc2)nc1C`, for which the inhibition of growth at 10 µM is 3.91%.

Regarding `Cc1nc(NC(=O)Nc2ccccc2)sc1C(=O)NN`, the inhibition of growth at 10 µM was < 10%.

Take `CCOC(=O)c1sc(NC(=O)NC2CCCCC2)nc1C`: the inhibition of growth at 10 µM was < 10%.

In the case of `Cc1nc(NC(=O)NC2CCCCC2)sc1C(=O)NN`, the inhibition of growth at 10 µM was < 10%.

The next experiment relates to HOP-92. The experiment can be described thus: Cytotoxicity against human HOP92 cells assessed as growth inhibition at 10 uM after 48 hrs by SRB assay. It is filed as functional. The settings on record: HOP-92, 48 h, read-out: GI. The procedure, abridged: as §1
Consider `CCOC(=O)c1sc(NS(=O)(=O)c2ccccc2)nc1C`, for which the inhibition of growth at 10 µM was < 10%.

Consider `Cc1nc(NC(=O)Nc2ccccc2)sc1C(=O)NN`, for which the inhibition of growth at 10 µM is < 10%.

As to `CCOC(=O)c1sc(NC(=O)NC2CCCCC2)nc1C`, the inhibition of growth at 10 µM stood at 53.9%.

In the case of `Cc1nc(NC(=O)NC2CCCCC2)sc1C(=O)NN`, the inhibition of growth at 10 µM was 82.8%.

Test system in a further experiment: not listed separately
Description: Cytotoxicity against human UO31 cells assessed as growth inhibition at 10 uM after 48 hrs by SRB assay. It counts as functional. Particulars: UO-31, 48 h, read-out: GI. In a few lines: as §1
For the compound `CCOC(=O)c1sc(NS(=O)(=O)c2ccccc2)nc1C`, the inhibition of growth at 10 µM was 13%.

For `Cc1nc(NC(=O)Nc2ccccc2)sc1C(=O)NN`, the inhibition of growth at 10 µM stood at 28%.

For the compound `CCOC(=O)c1sc(NC(=O)NC2CCCCC2)nc1C`, the inhibition of growth at 10 µM is 10.6%.

For `Cc1nc(NC(=O)NC2CCCCC2)sc1C(=O)NN`, the inhibition of growth at 10 µM amounted to 16%.

For a further experiment, the system named is Bacillus spizizenii. The experiment can be described thus: Antibacterial activity against Bacillus subtilis ATCC 6633 assessed as growth inhibition at 1 mg/mL after 24 hrs by agar-cup diffusion method. It counts as functional. Particulars: ATCC 6633, 24 h, read-out: DIZ. In a few lines:
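Agar-cup diffusion: 1 mL of 6 h broth culture seeded per 100 mL molten sterile agar at 45 °C and poured into plates. 8 mm cups cut, each filled with 0.1 mL of 1 mg/mL test solution. Incubated 37 °C for 24 h, 48 h for C. albicans. DMSO control per organism. Inhibition zone diameter in mm, mean of three measurements.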
As for `CCOC(=O)c1sc(NS(=O)(=O)c2ccccc2)nc1C`, the zone of inhibition at 1000 µg/mL is > 13 mm.

For the compound `Cc1nc(NC(=O)Nc2ccccc2)sc1C(=O)NN`, the zone of inhibition at 1000 µg/mL was > 13 mm.

`CCOC(=O)c1sc(NC(=O)NC2CCCCC2)nc1C`: the zone of inhibition at 1000 µg/mL was > 13 mm.

In the case of `Cc1nc(NC(=O)NC2CCCCC2)sc1C(=O)NN`, the zone of inhibition at 1000 µg/mL was > 13 mm.

In the next experiment the test system is Pseudomonas aeruginosa. Description: Bactericidal activity against Pseudomonas aeruginosa ATCC 27853 after 18 hrs. Particulars: ATCC 27853, 18 h. It counts as functional. The procedure, abridged:
(§3)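 Continuation of the broth-dilution MIC test. A loopful from each tube without visible growth spread on a quarter of a Mueller-Hinton agar plate and incubated 18 h. Lowest concentration giving no growth on subculture taken as the MBC.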
Usually MBC stands for the lowest tested concentration that kills the bacteria rather than only halting them. Compound `CCOC(=O)c1sc(NS(=O)(=O)c2ccccc2)nc1C` registered a minimal bactericidal concentration (MBC) of 200 µg/mL (≈ 613 µM).

On to `Cc1nc(NC(=O)Nc2ccccc2)sc1C(=O)NN`, for which the MBC is 100 µg/mL (≈ 343 µM).

Consider `Cc1nc(NC(=O)NC2CCCCC2)sc1C(=O)NN`, for which the MBC was 200 µg/mL (≈ 673 µM).

Test system in a further experiment: not listed separately
The experiment can be described thus: Cytotoxicity against human NCI-ADR-RES cells assessed as growth inhibition at 10 uM after 48 hrs by SRB assay. It counts as functional. Particulars: read-out: GI. The procedure, abridged:
as §1
Regarding `CCOC(=O)c1sc(NS(=O)(=O)c2ccccc2)nc1C`, the inhibition of growth at 10 µM was < 10%.

On to `Cc1nc(NC(=O)Nc2ccccc2)sc1C(=O)NN`, for which the inhibition of growth at 10 µM was found to be 6.43%.

Regarding `CCOC(=O)c1sc(NC(=O)NC2CCCCC2)nc1C`, the inhibition of growth at 10 µM was 8.96%.

Take `Cc1nc(NC(=O)NC2CCCCC2)sc1C(=O)NN`: the inhibition of growth at 10 µM is 3.01%.

A further experiment relates to SK-MEL-5. The experiment can be described thus: Cytotoxicity against human SK-MEL-5 cells assessed as growth inhibition at 10 uM after 48 hrs by SRB assay. Particulars: SK-MEL-5, 48 h, read-out: GI. It counts as functional. The procedure, abridged:
as §1
On to `CCOC(=O)c1sc(NS(=O)(=O)c2ccccc2)nc1C`, for which the inhibition of growth at 10 µM is < 10%.

For the compound `Cc1nc(NC(=O)Nc2ccccc2)sc1C(=O)NN`, the inhibition of growth at 10 µM was 2.35%.

As for `CCOC(=O)c1sc(NC(=O)NC2CCCCC2)nc1C`, the inhibition of growth at 10 µM stood at 8.95%.

For the compound `Cc1nc(NC(=O)NC2CCCCC2)sc1C(=O)NN`, the inhibition of growth at 10 µM is < 10%.

In the next experiment the test system is Candida albicans. Description: Antifungal activity against Candida albicans ATCC 10231 assessed as growth inhibition after 48 hrs by two-fold serial dilution assay. It is filed as functional. The settings on record: ATCC 10231, 48 h. In a few lines: as §2
As for `Cc1nc(NC(=O)Nc2ccccc2)sc1C(=O)NN`, the MIC was determined as 25 µg/mL (≈ 85.8 µM).

For `Cc1nc(NC(=O)NC2CCCCC2)sc1C(=O)NN`, the MIC amounted to 50 µg/mL (≈ 168 µM).

The next experiment deals with MOLT-4. The experiment can be described thus: Cytotoxicity against human MOLT4 cells assessed as growth inhibition at 10 uM after 48 hrs by SRB assay. The settings on record: MOLT-4, 48 h, read-out: GI. It is filed as functional. In a few lines: as §1
Consider `CCOC(=O)c1sc(NS(=O)(=O)c2ccccc2)nc1C`, for which the inhibition of growth at 10 µM came to 24.4%.

For `Cc1nc(NC(=O)Nc2ccccc2)sc1C(=O)NN`, the inhibition of growth at 10 µM is < 10%.

With `CCOC(=O)c1sc(NC(=O)NC2CCCCC2)nc1C`, the inhibition of growth at 10 µM came out at 12.3%.

As for `Cc1nc(NC(=O)NC2CCCCC2)sc1C(=O)NN`, the inhibition of growth at 10 µM was < 10%.

The subject of a further experiment is Candida albicans. Description: Fungicidal activity against Candida albicans ATCC 10231 after 18 hrs. It is filed as functional. The settings on record: ATCC 10231, 18 h. In a few lines:
as §3
A word on the MFC: it is the smallest concentration meeting the test's criterion for killing the fungus. The low end stands for greater fungicidal potency, the high end for weaker fungicidal potency. Compound `Cc1nc(NC(=O)Nc2ccccc2)sc1C(=O)NN` yielded an MFC of 25 µg/mL (≈ 85.8 µM).

In turn, `Cc1nc(NC(=O)NC2CCCCC2)sc1C(=O)NN` showed a minimum fungicidal concentration (MFC) of 100 µg/mL (≈ 336 µM).
